The results in this text go back to ChEMBL document CHEMBL1148746, “Functional characterization of Tet-AMPA [tetrazolyl-2-amino-3-(3-hydroxy-5-methyl- 4-isoxazolyl)propionic acid] analogues at ionotropic glutamate receptors GluR1-GluR4. The molecular basis for the functional selectivity profile of 2-Bn-Tet-AMPA” (J Med Chem, 2007).

For test [1], the target named is Glutamate receptor 3 (Rattus norvegicus) (UniProt P19492). In words: Agonist activity at GluR3 expressed in HEK293 cells by Fluo-4/Ca2+ assay. The settings on record: for pEC50: read-out: EC50; for EC50: read-out: Log EC50 (converted).
Glutamate receptor 3 (Rattus norvegicus), sequence (P19492 whole entry, looked up): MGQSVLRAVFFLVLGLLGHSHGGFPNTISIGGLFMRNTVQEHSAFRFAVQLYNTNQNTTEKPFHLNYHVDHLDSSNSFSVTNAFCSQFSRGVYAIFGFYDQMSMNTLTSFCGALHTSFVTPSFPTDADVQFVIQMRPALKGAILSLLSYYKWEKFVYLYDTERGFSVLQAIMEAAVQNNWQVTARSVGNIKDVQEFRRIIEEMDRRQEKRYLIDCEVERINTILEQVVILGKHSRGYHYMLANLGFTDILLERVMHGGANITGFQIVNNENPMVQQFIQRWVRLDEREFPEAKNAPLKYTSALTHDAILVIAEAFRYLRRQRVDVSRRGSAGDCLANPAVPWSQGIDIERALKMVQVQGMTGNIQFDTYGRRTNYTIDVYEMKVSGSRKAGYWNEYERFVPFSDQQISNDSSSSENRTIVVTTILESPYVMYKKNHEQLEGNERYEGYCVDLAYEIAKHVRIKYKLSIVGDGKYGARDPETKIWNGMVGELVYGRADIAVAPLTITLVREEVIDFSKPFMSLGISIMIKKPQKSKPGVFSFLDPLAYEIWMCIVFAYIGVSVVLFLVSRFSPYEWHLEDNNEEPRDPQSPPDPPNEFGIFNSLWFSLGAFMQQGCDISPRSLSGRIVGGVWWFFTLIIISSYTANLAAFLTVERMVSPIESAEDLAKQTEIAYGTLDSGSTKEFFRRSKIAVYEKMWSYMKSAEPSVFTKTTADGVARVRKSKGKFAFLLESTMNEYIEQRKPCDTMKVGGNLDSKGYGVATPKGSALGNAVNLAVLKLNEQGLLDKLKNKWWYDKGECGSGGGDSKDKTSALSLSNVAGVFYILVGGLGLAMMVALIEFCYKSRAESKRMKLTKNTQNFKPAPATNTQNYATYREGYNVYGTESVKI
Test [2] deals with Glutamate receptor 4 (Rattus norvegicus) (UniProt P19493). In words: Agonist activity at GluR4 expressed in HEK293 cells by Fluo-4/Ca2+ assay. Conditions: for pEC50: read-out: EC50.
Glutamate receptor 4 (Rattus norvegicus), sequence (P19493 whole entry, looked up): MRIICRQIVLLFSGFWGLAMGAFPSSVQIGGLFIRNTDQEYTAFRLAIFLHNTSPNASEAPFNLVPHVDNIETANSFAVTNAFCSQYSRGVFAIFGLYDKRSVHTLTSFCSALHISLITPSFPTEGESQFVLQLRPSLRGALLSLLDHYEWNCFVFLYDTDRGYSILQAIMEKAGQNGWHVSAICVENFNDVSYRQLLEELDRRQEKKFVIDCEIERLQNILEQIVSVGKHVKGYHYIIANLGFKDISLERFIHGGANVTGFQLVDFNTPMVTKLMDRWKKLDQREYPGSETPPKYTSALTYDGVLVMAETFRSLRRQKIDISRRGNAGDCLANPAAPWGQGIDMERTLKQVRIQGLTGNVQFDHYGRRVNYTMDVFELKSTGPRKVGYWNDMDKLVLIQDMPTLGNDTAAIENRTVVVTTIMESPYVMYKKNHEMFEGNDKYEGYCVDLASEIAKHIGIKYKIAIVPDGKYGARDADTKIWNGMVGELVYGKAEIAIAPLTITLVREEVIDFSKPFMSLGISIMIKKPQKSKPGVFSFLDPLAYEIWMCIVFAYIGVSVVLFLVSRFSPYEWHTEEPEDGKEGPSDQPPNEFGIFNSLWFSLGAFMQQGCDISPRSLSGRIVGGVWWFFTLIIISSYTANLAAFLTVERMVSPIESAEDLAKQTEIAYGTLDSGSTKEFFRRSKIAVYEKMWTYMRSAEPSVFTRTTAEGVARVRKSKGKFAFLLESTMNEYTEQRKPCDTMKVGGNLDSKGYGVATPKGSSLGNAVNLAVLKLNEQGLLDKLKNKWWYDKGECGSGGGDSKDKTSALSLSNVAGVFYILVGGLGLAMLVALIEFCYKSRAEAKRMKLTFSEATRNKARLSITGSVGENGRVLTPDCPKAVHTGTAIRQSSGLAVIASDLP
In test [3] the target is Glutamate receptor 1 (Rattus norvegicus) (UniProt P19490). In words: Agonist activity at GluR1 expressed in HEK293 cells relative to S-Glutamate by Fluo-4/Ca2+ assay.
Glutamate receptor 1 (Rattus norvegicus), sequence (P19490 whole entry, looked up): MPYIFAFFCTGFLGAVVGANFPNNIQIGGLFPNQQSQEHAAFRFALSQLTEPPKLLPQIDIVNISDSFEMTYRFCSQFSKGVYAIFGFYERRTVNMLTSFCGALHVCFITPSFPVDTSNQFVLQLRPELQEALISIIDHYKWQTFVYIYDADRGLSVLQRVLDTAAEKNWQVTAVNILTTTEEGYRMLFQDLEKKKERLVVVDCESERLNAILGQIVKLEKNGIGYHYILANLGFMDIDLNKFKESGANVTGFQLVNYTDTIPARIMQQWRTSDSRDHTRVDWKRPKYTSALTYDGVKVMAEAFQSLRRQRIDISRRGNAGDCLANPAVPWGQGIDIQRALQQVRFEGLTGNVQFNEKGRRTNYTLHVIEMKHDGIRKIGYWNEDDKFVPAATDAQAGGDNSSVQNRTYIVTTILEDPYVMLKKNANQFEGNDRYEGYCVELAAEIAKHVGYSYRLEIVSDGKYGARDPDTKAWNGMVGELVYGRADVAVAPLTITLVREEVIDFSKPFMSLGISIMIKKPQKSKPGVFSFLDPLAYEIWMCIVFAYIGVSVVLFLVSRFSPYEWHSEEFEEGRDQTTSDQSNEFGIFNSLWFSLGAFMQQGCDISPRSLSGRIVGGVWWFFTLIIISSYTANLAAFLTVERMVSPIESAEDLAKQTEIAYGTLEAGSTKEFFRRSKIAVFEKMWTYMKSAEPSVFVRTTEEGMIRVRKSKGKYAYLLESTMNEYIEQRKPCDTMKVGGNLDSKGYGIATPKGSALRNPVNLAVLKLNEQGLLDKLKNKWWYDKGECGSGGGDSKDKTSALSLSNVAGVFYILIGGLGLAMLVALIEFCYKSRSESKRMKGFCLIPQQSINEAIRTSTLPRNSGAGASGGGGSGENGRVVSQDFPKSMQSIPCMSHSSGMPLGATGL
The target in test [4] is Glutamate receptor 3 (Rattus norvegicus) (UniProt P19492). In words: Agonist activity at GluR3 expressed in HEK293 cells relative to S-Glutamate by Fluo-4/Ca2+ assay.
Test [5] concerns the target Glutamate receptor 1 (Rattus norvegicus) (UniProt P19490). In words: Agonist activity at GluR1 expressed in HEK293 cells by Fluo-4/Ca2+ assay.
The target of test [6] is Glutamate receptor 2 (Rattus norvegicus) (UniProt P19491). In words: Agonist activity at GluR2Q expressed in HEK293 cells by Fluo-4/Ca2+ assay.
Glutamate receptor 2 (Rattus norvegicus), sequence (P19491 whole entry, looked up): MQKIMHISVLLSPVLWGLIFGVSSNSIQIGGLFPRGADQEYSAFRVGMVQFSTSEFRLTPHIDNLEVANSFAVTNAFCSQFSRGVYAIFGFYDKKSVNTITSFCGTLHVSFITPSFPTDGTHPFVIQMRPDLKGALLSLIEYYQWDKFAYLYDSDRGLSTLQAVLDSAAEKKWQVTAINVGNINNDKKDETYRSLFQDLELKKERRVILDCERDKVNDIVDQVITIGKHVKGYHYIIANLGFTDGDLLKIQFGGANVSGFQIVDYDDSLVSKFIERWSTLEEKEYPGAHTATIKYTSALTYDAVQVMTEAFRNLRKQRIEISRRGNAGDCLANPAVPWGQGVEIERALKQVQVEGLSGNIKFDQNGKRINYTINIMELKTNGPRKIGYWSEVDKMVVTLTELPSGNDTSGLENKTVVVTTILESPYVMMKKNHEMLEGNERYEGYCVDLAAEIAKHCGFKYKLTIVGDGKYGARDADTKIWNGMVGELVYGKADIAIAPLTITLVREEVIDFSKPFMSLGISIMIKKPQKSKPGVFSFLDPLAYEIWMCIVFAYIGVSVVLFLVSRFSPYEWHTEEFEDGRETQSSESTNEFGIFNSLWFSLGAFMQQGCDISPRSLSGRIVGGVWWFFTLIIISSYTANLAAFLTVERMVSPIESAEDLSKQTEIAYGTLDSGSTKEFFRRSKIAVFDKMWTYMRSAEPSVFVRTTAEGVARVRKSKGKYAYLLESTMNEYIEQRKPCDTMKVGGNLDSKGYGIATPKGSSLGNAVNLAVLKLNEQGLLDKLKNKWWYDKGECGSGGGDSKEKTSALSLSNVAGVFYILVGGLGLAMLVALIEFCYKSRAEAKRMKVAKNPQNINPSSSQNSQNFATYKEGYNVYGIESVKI
Test [7] deals with Glutamate receptor 4 (Rattus norvegicus) (UniProt P19493). In words: Agonist activity at GluR4 expressed in HEK293 cells relative to S-Glutamate by Fluo-4/Ca2+ assay.
Test [8] deals with Glutamate receptor 1 (Homo sapiens), P42261 [D417S,M704V,I705A]. In words: Agonist activity at GluR1 D399S/M686V/I687A mutant expressed in Xenopus oocyte cells relative to S-Glutamate. The class given is functional, cell-based. In outline:
(§1)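 Rat GluR1i mutant or GluR4i cRNA expressed in Xenopus oocytes, recorded by two-electrode voltage clamp 2-3 days after injection. Low-Ca2+ Ringer's (115 mM NaCl, 0.1 mM CaCl2, pH 7.5) was used, with 30 s pretreatment and continuous application of 100 µM CTZ. Peak currents were normalized to 1000 µM glutamate + 100 µM CTZ and fitted to the Hill equation; n = 3.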

In test [9] the target is Glutamate receptor 4 (Homo sapiens) (UniProt P48058). In words: Agonist activity at GluR4 expressed in Xenopus oocyte cells relative to S-Glutamate. Format: functional, cell-based. In outline:
as §1

Test [10] can be described thus: Agonist activity at GluR1 M686V/I687 mutant expressed in HEK293 cells by Fluo-4/Ca2+ assay. Format: functional, cell-based. Conditions: Homo sapiens; for pEC50: read-out: EC50. In outline:
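Rat GluR1i mutants, cDNA sequence-verified, transiently transfected into HEK293 cells and kept 2-3 weeks under 3 mg/mL G-418 selection to make polyclonal cells. Cells were plated 16-24 h ahead, loaded with Fluo-4/AM for 1 h at 37 °C, then held in HBSS with 20 mM HEPES, 10 mM CaCl2, 2.5 mM probenecid and 100 µM CTZ, pH 7.4. Fluorescence (ex 485/em 520 nm) was read up to 60 s after agonist addition.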

pEC50: −log10 of the molar value. A value given as a limit tells only on which side of the number the result lay.

Glutamate receptor 1 (Homo sapiens), P42261 [D417S,M704V,I705A], sequence (P42261 whole entry D417S/M704V/I705A): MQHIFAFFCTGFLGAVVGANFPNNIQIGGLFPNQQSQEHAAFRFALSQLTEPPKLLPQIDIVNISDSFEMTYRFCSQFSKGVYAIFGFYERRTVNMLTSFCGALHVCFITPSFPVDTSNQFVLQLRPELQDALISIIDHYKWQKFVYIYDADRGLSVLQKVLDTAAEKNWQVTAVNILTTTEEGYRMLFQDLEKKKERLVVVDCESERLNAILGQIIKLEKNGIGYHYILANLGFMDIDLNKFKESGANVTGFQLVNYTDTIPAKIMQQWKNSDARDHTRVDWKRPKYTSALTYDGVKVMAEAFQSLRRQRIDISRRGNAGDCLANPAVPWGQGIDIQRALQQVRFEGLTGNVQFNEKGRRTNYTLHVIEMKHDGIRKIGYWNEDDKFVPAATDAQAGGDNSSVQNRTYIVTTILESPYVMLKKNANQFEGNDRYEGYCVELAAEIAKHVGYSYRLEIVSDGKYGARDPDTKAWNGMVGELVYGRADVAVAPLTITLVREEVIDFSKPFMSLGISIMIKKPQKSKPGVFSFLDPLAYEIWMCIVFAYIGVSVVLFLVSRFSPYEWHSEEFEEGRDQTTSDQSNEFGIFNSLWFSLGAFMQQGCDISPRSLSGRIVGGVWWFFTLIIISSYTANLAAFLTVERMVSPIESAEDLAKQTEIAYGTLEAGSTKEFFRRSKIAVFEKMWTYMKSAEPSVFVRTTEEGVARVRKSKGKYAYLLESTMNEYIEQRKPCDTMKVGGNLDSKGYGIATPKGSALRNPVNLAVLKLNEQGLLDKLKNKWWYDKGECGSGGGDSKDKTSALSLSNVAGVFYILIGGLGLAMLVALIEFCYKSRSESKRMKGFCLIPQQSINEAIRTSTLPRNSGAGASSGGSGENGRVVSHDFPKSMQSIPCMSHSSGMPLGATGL

For the molecule `CC(C)n1nnc(-c2onc(O)c2CC(N)C(=O)O)n1` (racemic), the negative-log EC50 (pEC50) is 3.15 in [1], 3.80 in test [2], 3.26 in test [5] and 3.00 in [6]. The figures for the RUmax in [3], in [4] and in test [7] were 73%, 73% and 83%, respectively.

As for `Cn1nnnc1-c1onc(O)c1CC(N)C(=O)O` (racemic), the pEC50 in [1] was under 2.52; in test [2], 2.52; in [5], under 2.52; in test [6] it was under 2.52. The results for the RUmax in test [4] and in [7] were 22% and 79%, respectively.

For the molecule `CCn1nnc(-c2o[nH]c(=O)c2CC(N)C(=O)O)n1` (racemic), the negative logarithm of the EC50 (pEC50) is 4.74 in test [1], 5.40 in test [2], 4.38 in [5] and 4.28 in [6]. For the same molecule, the EC50 in test [1] was 15.8 µM.

Turning to `CCCn1nnc(-c2onc(O)c2CC(N)C(=O)O)n1` (racemic), the pEC50 is 3.35 in test [1], 4.10 in test [2], 3.32 in test [5] and 3.08 in test [6]. The concentration for a half-maximal effect (EC50) in test [1] is 398 µM; in [2] (read-out: Log EC50 (converted)), 63.1 µM. Further, the RUmax in [3] was determined as 82%; in [4], 85%; in [7], 97%.

Regarding `NC(Cc1c(O)noc1-c1nnn(Cc2ccccc2)n1)C(=O)O` (racemic), the RUmax in test [8] was 60%; in test [9] it was 63%. Further, in test [10], the negative logarithm of the EC50 (pEC50) was 3.30.

For the molecule `CCn1nnc(-c2onc(O)c2CC(N)C(=O)O)n1` (racemic), the RUmax in [3] was found to be 83%; in test [4], 95%; in test [7], 94%.

`N[C@@H](CCC(=O)O)C(=O)O` [GLUTAMIC ACID]: in test [10], the pEC50 is 4.12. The EC50 in test [10] (read-out: Log EC50 (converted)) was 79.4 µM.
